According to PubChem BioAssay:
The source made the active and inactive calls.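 The calls were made as follows, unless noted: active = inhibition of the reporter signal at or above 50%; inactive = inhibition below 50%.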

Experiments:
[1] = inhibitors of TNFa-induced NFkB p65 translocation, primary screen, imaging, HUVEC, MLSMR starter and 10KST1 sets (AID 438;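 active = inhibition above 20% together with a positive visual image hit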;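 also: compound added about 3h40 before a 20 min TNFalpha stimulation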;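 as to inhibition: signal is the nuclear over cytoplasmic p65 intensity ratio per well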); conditions: HUVEC TNFa-induced p65 nuclear translocation; cell count: measured here: nuclei count (cytotoxicity indicator), at 2.08 µM; inhibition: at 2 µM, stronger effect = higher value, 0% TNFa-plus-vehicle, 100% no-TNFa wells
[2] = inhibitors of mutant huntingtin aggregation, primary screen, imaging, exon1htt(103Q)mCFP cells, high-content imaging (AID 483;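 active = visual image review flags a hit and inhibition of aggregation exceeds 20%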;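 also: compound exposure lasted 3 days before fixation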;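 as to nuclei count: percent of the per-plate median nuclei count of sample wells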); conditions: exon1htt(103Q)mCFP cell line, aggregate imaging, at 2 µM; inhibition of aggregation: stronger effect = higher value; nuclei count: measured here: cell count, toxicity
[3] = inhibitors of E-selectin induction by TNFa, primary screen, imaging, HUVEC, immunofluorescence, MLSMR starter and 10KST1 sets (AID 487;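 active = visually confirmed hit in the image check and inhibition above 20%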;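 as to inhibition: signal is fraction of cell area covered by stained E-selectin grains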;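 as to nuclei count: 100% = median nuclei count of all wells on the same plate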); conditions: HUVEC TNFalpha-induced E-selectin immunofluorescence imaging, at 2 µM; inhibition: stronger effect = higher value; nuclei count: measured here: cell number, toxicity
[4] = target: Voltage-gated potassium channel subunit beta-2 (Rattus norvegicus) (UniProt P62483); experiment: KvBeta enzyme negative modulators, primary screen, biochemical, NADPH fluorescence (AID 622;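 active = fluorescence slope higher than the sample average by over 3 SD, cut at about -0.22 in these data, passing the limit was not always enough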;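 also: slope of raw intensity against log time taken from 70 to 1610 s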); conditions: recombinant KvBeta, 4-cyanobenzaldehyde reduction, at 10 µM, stronger effect = higher value
[5] = target: Voltage-gated potassium channel subunit beta-2 (Rattus norvegicus) (UniProt P62483); experiment: KvBeta positive modulators, primary screen, biochemical, NADPH fluorescence (AID 623;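 active = NADPH fluorescence slope more negative than the mean of all samples by about 3 SD, 99.7% confidence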;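 also: fluorescence intensity change per second fitted from 20 to 320 s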); conditions: Recombinant KvBeta, NADPH fluorescence decrease slope, 10 min; at 10 µM; stronger effect = lower value
[6] = target: Muscarinic acetylcholine receptor M4 (Homo sapiens) (UniProt P08173); experiment: compounds altering M4/GIRK thallium flux, either direction, primary screen, M4 allosteric agonist project, cell-based, HEK293 M4/GIRK, BTC-AM (AID 625;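 active = fluorescence slope after compound addition differing from the mean of all tested samples at 99.7% confidence, mostly higher but some lower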;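 also: thallium influx through GIRK channels coupled to M4 in HEK293 cells with BTC-AM dye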); conditions: at 10 µM, actives lie on both sides
Outline: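 assay system = HEK293 cells with M4 receptor and GIRK channels | medium = pH 7.3 thallium assay buffer | doses = 10 µM final, single point | timing = cells overnight at 37 °C, BTC-AM loading 1 h, reads 2 min total | signal = BTC-AM fluorescence, 1 Hz kinetic reads | read-out = post-addition slope, 15–24 s, of baseline-normalized fluorescence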

[7] = inhibitors of Sendai virus-induced IRF3 signaling, primary screen, TLR/RLR signaling modifier project, cell-based, Sendai virus stimulus, luciferase, 10K MLSCN set (AID 602276;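 active = inhibition at or above 50% at 10 µM; inactive = inhibition below 50%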;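 also: firefly luciferase from ISG56 promoter only with Renilla not read in this screen; 0% = Sendai virus plus DMSO and 100% = medium plus DMSO without virus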); conditions: HEK293 RL24 IRF3 luciferase reporter, at 10 µM, stronger effect = higher value
[8] = inhibitors of poly I:C-induced TLR3 signaling, primary screen, cell-based, poly I:C stimulus, luciferase, 10K MLSCN set (AID 602277); conditions: HEK293-TLR3 RL24 IRF3 luciferase reporter, at 10 µM, stronger effect = higher value

Voltage-gated potassium channel subunit beta-2 (Rattus norvegicus), sequence (P62483 whole entry, looked up): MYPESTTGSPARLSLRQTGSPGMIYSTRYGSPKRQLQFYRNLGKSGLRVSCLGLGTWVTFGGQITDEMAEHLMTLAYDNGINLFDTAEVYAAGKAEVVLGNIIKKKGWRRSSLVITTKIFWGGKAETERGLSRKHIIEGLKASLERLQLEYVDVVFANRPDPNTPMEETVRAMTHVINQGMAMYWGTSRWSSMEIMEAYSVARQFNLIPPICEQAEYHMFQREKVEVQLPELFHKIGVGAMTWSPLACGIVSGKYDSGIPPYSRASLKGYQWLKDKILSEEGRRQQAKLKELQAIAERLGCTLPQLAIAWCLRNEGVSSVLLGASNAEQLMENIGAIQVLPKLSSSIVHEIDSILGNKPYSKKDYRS
Muscarinic acetylcholine receptor M4 (Homo sapiens), sequence (P08173 whole entry, looked up): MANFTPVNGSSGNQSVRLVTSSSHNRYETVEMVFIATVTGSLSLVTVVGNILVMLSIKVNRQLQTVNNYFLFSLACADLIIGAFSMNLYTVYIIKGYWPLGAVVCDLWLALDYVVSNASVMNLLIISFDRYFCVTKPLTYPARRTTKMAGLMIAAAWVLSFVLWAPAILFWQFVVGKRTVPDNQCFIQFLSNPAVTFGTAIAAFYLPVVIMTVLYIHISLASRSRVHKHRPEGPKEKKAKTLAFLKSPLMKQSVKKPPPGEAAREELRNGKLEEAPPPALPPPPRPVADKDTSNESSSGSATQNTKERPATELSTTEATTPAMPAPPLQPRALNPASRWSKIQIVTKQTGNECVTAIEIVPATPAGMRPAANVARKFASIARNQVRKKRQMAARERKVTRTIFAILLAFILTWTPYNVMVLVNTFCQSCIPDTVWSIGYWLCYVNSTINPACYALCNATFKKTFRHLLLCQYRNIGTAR

SMILES	cell count [1]	inhibition [1]	inhibition of aggregation [2]	nuclei count [2]	inhibition [3]	nuclei count [3]	fluorescence slope [4]	NADPH fluorescence slope [5]	fluorescence slope [6]	inhibition [7]	inhibition [8]
CCn1c(SCC(N)=O)nc2c1c(=O)n(C)c(=O)n2C	226	4.9% (inactive)	20.7% (inactive)	80.1%	-57.2% (inactive)	152%	-0.422 (inactive)	2.5e-05 (inactive)	0.00578 (inactive)	17.5% (inactive)	21.1% (inactive)
COc1cc2[nH]c(=O)n(CCCCCC(=O)NCCCN3CCCC3=O)c(=O)c2cc1OC	703	-23.7% (inactive)	3.9% (inactive)	102%	-42.1% (inactive)	124%	-0.457 (inactive)	-7.1e-05 (inactive)	0.0052 (inactive)	13.3% (inactive)	22.1% (inactive)
CCSc1oc(-c2ccco2)nc1S(=O)(=O)c1ccccc1	584	-7.9% (inactive)	-18% (inactive)	107%	4.3% (inactive)	105%	-0.316 (inactive)	-2.1e-05 (inactive)	0.00508 (inactive)	-7.74% (inactive)	-0.253% (inactive)
Cn1c(=O)[nH]c(=O)c2[nH]c(CN3CCN(C(=O)c4ccco4)CC3)nc21	418	-2.3% (inactive)	-1.2% (inactive)	124%	-5.3% (inactive)	131%	-0.54 (inactive)	-1.3e-05 (inactive)	0.00483 (inactive)	1.74% (inactive)	11% (inactive)
CCc1c(C)nc(N2CCN(Cc3ccccc3)CC2)[nH]c1=O	623	-17.8% (inactive)	17.3% (inactive)	120%	-51.5% (inactive)	106%	-0.507 (inactive)	2.9e-05 (inactive)	0.00476 (inactive)	17.7% (inactive)	10.6% (inactive)
O=C1CC(c2ccco2)CC(O)=C1C=NCC1NCCc2ccccc21 (stereo not drawn)	330	-2.8% (inactive)	5.8% (inactive)	94.2%	-123% (inactive)	125%	-0.511 (inactive)	2.1e-05 (inactive)	0.00572 (inactive)	17.9% (inactive)	27.2% (inactive)
CCOC(=O)c1cccc(NC(=O)CSc2nnc(-c3ccoc3C)n2CCOC)c1	553	-9.5% (inactive)	1% (inactive)	89.7%	-140% (inactive)	133%	-0.577 (inactive)	7.3e-06 (inactive)	0.00584 (inactive)	18.8% (inactive)	27.2% (inactive)
O=C(Cn1nnc2c(cnn2-c2ccc(F)cc2)c1=O)c1ccccc1F	438	5.1% (inactive)	-13.6% (inactive)	104%	-86.3% (inactive)	118%	-0.553 (inactive)	-4.4e-05 (inactive)	0.00571 (inactive)	11.8% (inactive)	10.7% (inactive)
Nc1nc(C2C(=O)CCCC2=O)cs1	391	-16.3% (inactive)	-1.6% (inactive)	103%	-93.1% (inactive)	148%	-0.511 (inactive)	-9.1e-05 (inactive)	0.00345 (inactive)	8.39% (inactive)	2.35% (inactive)
N#CC(C(=O)C1CCCCC1)c1nc2ccccc2[nH]1 (stereo not drawn)	723	-2% (inactive)	-11.3% (inactive)	101%	-107% (inactive)	128%	-0.6 (inactive)	3e-06 (inactive)	0.00531 (inactive)	4.07% (inactive)	-10.7% (inactive)
COc1ccc(CCNS(=O)(=O)c2ccc3c(c2)CCN3C(=O)CCC(=O)O)cc1OC	620	-6.5% (inactive)	0.9% (inactive)	125%	-14.5% (inactive)	121%	-0.553 (inactive)	7.1e-06 (inactive)	0.00473 (inactive)	12.6% (inactive)	21.5% (inactive)
COC(=O)c1nn(-c2ccc(-c3ccccc3)cc2)cc1O	281	6% (inactive)	14.9% (inactive)	99.2%	9.1% (inactive)	111%	-0.493 (inactive)	-1.1e-05 (inactive)	0.00465 (inactive)	6.22% (inactive)	7.64% (inactive)
O=C(OCc1cc2ccccc2[nH]c1=O)c1ccncc1	826	-3.9% (inactive)	25.6% (inactive)	104%	-66% (inactive)	115%	-0.536 (inactive)	-4.4e-05 (inactive)	0.00554 (inactive)	19.9% (inactive)	23.1% (inactive)
C=CCC(Nc1ccco1)c1ccccc1 (stereo not drawn)	393	2.5% (inactive)	3.4% (inactive)	112%	-17.9% (inactive)	114%	-0.498 (inactive)	-2.9e-05 (inactive)	0.00454 (inactive)	19% (inactive)	19.6% (inactive)
CCC(Sc1nc2n[nH]c(C)c2c(=N)n1-c1cc(Cl)ccc1C)C(=O)N1CCOCC1 (stereo not drawn)	338	-2.1% (inactive)	11.8% (inactive)	97.6%	-273% (inactive)	108%	-0.593 (inactive)	-1.6e-05 (inactive)	0.00508 (inactive)	-6.83% (inactive)	10% (inactive)
Cc1ccccc1N1CC(c2nc3ccccc3[nH]2)CC1=O (stereo not drawn)	385	3% (inactive)	-1.2% (inactive)	107%	-7.2% (inactive)	110%	-0.478 (inactive)	-1.5e-05 (inactive)	0.0056 (inactive)	-2.87% (inactive)	98.3% (active)
COc1ccccc1NC(=O)C1=C(C)Nc2ncnn2C1c1ccc(C)o1 (stereo not drawn)	355	14.6% (inactive)	24.5% (inactive)	90.6%	56.5% (inactive)	85.1%	-0.554 (inactive)	-0.000118 (inactive)	0.00338 (inactive)	19.9% (inactive)	20.2% (inactive)
CCN(CC)C(=O)CN(c1cc(Cl)ccc1OC)S(C)(=O)=O	776	-2.4% (inactive)	-2.7% (inactive)	108%	41.2% (inactive)	96%	-0.577 (inactive)	4.8e-07 (inactive)	0.00573 (inactive)	7.69% (inactive)	10.1% (inactive)
Cc1cc(NC(=O)COC(=O)c2cccc(S(=O)(=O)N3CCOCC3)c2)no1	457	-26.1% (inactive)	10.5% (inactive)	106%	67.8% (active)	64.5%	-0.471 (inactive)	1.8e-05 (inactive)	0.00706 (inactive)	12.1% (inactive)	24.4% (inactive)
COc1ccc(OC)c(N(CC(=O)N2CCN(c3cc(Cl)ccc3C)CC2)S(C)(=O)=O)c1	497	-7.3% (inactive)	23.1% (inactive)	61.4%	-13.6% (inactive)	105%	-0.572 (inactive)	-5.2e-05 (inactive)	0.00582 (inactive)	17% (inactive)	24.6% (inactive)
CCN1CCN(c2c(Cl)cccc2NC(=O)c2ccco2)CC1	248	10.6% (inactive)	-8.4% (inactive)	77.9%	-12.4% (inactive)	84.2%	-0.531 (inactive)	-2.5e-05 (inactive)	0.00466 (inactive)	1.94% (inactive)	29.2% (inactive)
O=C(COC(=O)c1ccco1)NCc1cccs1	516	-13% (inactive)	-4.6% (inactive)	93.5%	7.8% (inactive)	88.2%	-0.534 (inactive)	-5.7e-05 (inactive)	0.0055 (inactive)	5.62% (inactive)	5.96% (inactive)
CCCCC(CC)C(=O)Nc1ccccc1C#N (stereo not drawn)	452	6% (inactive)	-12.4% (inactive)	106%	-63.4% (inactive)	118%	-0.419 (inactive)	-2e-05 (inactive)	0.00611 (inactive)	14.8% (inactive)	22.1% (inactive)
COC(=O)c1[nH]c2ccccc2c1NC(=O)CN1CCC(C(N)=O)(N2CCCCC2)CC1	259	3.8% (inactive)	6.6% (inactive)	72.7%	-114% (inactive)	168%	-0.598 (inactive)	-1.9e-05 (inactive)	0.00286 (inactive)	20.8% (inactive)	30.6% (inactive)
CCOC(=O)c1cccc(NC(=O)Cn2cnc3c2c(=O)n(C)c(=O)n3C)c1	467	10.1% (inactive)	2.8% (inactive)	123%	2.2% (inactive)	114%	-0.261 (inactive)	-7e-06 (inactive)	0.00582 (inactive)	-6.03% (inactive)	-6.74% (inactive)
C[C@H](NC(=O)Nc1ccccc1F)C(=O)O	294	-8.5% (inactive)	4.9% (inactive)	86%	-78.4% (inactive)	138%	-0.602 (inactive)	5.1e-05 (inactive)	0.00462 (inactive)	14.6% (inactive)	24.2% (inactive)
CN(c1cccc(NS(=O)(=O)c2cccs2)c1)S(C)(=O)=O	427	2.4% (inactive)	-15.2% (inactive)	110%	-5% (inactive)	109%	-0.446 (inactive)	-2.2e-06 (inactive)	0.00491 (inactive)	21.9% (inactive)	15.4% (inactive)
O=C(Cc1ccc(Br)cc1)N1CCCCCC1	358	-0.2% (inactive)	1.7% (inactive)	99.5%	-68.6% (inactive)	99.7%	-0.657 (inactive)	1.8e-05 (inactive)	0.00369 (inactive)	-33.9% (inactive)	-69.5% (inactive)
